Reference: ChEMBL document CHEMBL1777724, “Discovery, design and synthesis of the first reported potent and selective sphingosine-1-phosphate 4 (S1P4) receptor antagonists” (Bioorg Med Chem Lett, 2011)
Calls of active or inactive are those of the source. The calls are words filed in the database; no cut-off is given here.

Legend:
[1] = biological target: T1, Sphingosine 1-phosphate receptor 4 (Homo sapiens, UniProt O95977); experiment: Antagonist activity at S1P4 receptor in human U2OS cells expressing EDG6-linked GAL4-VP16 transcription factor via TEV protease site/beta-arrestin/TEV protease fusion protein and beta-lactamase reporter gene assessed as beta-lactamase expression by FRET assay; format: functional, cell-based
T1 sequence (O95977 whole entry): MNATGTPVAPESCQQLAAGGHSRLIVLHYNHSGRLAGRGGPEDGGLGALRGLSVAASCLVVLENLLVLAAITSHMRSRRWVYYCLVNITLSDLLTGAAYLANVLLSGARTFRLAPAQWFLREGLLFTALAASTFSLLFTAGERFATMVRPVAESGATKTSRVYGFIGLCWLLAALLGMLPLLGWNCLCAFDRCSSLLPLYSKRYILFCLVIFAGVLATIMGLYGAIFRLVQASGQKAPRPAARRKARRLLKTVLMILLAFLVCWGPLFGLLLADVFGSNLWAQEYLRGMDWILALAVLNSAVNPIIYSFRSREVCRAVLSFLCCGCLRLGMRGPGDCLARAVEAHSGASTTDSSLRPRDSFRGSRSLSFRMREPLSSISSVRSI
Procedure, shortened: (§1)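 Cells co-express a beta-arrestin/TEV protease fusion protein and a beta-lactamase reporter gene under a UAS response element. Reporter expression was read as FRET of a cleavable, fluorogenic, cell-permeable beta-lactamase substrate. Compounds were tested at concentrations up to 25 μM. IC50 values are the mean of n = 3 determinations.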

[2] = biological target: T2, Sphingosine 1-phosphate receptor 5 (Homo sapiens, UniProt Q9H228); experiment: Inhibition of S1P5 receptor at 25 uM
Procedure, shortened: (§2)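 Selectivity counter-screen reported as percentage of inhibition at a single 25 μM concentration, given as the mean of n = 3 determinations.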

[3] = biological target: T3, Sphingosine 1-phosphate receptor 2 (Homo sapiens, UniProt O95136); experiment: Inhibition of S1P2 receptor
[4] = biological target: T3, Sphingosine 1-phosphate receptor 2; experiment: Inhibition of S1P2 receptor at 25 uM; procedure, shortened: as §2
[5] = biological target: T4, Sphingosine 1-phosphate receptor 1 (Homo sapiens, UniProt P21453); experiment: Inhibition of S1P1 receptor at 25 uM; procedure, shortened: as §2
[6] = biological target: Sphingosine 1-phosphate receptor 3 (Homo sapiens, UniProt Q99500); experiment: Inhibition of S1P3 receptor at 25 uM; procedure, shortened: as §2
[7] = biological target: T2, Sphingosine 1-phosphate receptor 5; experiment: Inhibition of S1P5 receptor
[8] = biological target: T5, Sphingosine 1-phosphate receptor 4 (Homo sapiens) (UniProt O95977); experiment: Antagonist activity at S1P4 receptor in human U2OS cells expressing EDG6-linked GAL4-VP16 transcription factor via TEV protease site/beta-arrestin/TEV protease fusion protein and beta-lactamase reporter gene assessed as beta-lactamase expression up to 25 uM by FRET assay; format: functional, cell-based; procedure, shortened: as §1
T5 sequence (whole entry): T1 sequence (O95977 whole entry)

[9] = biological target: T4, Sphingosine 1-phosphate receptor 1; experiment: Inhibition of S1P1 receptor

Sphingosine 1-phosphate receptor 3, sequence (Q99500 whole entry): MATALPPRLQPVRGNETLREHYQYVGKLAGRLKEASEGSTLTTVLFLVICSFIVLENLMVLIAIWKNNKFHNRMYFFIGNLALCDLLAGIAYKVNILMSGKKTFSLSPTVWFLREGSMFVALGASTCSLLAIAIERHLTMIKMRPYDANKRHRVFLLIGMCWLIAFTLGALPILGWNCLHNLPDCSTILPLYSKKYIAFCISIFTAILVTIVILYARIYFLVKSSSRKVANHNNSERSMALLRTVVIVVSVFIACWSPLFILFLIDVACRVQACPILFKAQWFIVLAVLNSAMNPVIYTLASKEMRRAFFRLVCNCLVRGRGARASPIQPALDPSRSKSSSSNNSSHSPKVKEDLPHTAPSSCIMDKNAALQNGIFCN
T4 sequence (P21453 whole entry): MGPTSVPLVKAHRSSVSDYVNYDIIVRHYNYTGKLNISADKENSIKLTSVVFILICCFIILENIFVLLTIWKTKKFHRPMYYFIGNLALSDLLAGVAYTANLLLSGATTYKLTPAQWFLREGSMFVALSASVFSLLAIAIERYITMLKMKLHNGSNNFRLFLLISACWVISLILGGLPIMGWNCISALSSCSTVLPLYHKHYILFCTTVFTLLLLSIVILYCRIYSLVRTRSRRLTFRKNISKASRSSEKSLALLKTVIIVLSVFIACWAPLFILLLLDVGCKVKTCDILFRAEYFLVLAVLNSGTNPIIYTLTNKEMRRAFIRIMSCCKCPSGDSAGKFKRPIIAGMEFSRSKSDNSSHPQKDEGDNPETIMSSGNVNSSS
T2 sequence (Q9H228 whole entry): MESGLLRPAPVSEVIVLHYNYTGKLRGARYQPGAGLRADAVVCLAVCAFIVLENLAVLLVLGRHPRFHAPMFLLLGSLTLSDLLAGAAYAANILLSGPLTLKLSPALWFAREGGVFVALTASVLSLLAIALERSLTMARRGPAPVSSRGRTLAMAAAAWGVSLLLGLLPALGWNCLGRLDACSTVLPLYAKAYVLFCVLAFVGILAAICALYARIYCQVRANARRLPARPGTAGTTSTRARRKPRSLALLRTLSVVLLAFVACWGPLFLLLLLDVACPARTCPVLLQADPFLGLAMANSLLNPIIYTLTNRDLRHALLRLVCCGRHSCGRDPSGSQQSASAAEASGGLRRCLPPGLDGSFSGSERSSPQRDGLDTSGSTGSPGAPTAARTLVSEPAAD
T3 sequence (O95136 whole entry): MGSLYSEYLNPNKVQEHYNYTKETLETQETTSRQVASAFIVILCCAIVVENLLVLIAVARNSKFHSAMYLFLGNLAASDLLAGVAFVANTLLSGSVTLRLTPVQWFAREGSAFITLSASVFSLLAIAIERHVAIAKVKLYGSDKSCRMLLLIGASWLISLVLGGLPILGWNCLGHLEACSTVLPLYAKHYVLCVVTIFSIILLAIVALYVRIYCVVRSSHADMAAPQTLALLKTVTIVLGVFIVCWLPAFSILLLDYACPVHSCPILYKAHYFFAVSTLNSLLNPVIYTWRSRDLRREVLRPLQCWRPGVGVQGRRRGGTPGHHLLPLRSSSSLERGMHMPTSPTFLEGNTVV

Structure (SMILES): COc1ccc(NC(=O)c2ccc(-c3cc(Cl)ccc3Cl)o2)c(C)c1
- IC50 [1]: 589 nM

Structure (SMILES): COc1cc(C)c(NC(=O)c2ccc(-c3cc(Cl)ccc3Cl)o2)c(C)c1
- inhibition [2]: 40%
- IC50 [3]: 2800 nM
- inhibition [4]: 70%
- inhibition [5]: 20%
- IC50 [1]: 80 nM
- inhibition [6]: 30%

Structure (SMILES): Cc1cccc(C)c1NC(=O)c1ccc(-c2cc(Cl)ccc2Cl)o1
- IC50 [1]: 78 nM
- IC50 [7]: 14000 nM

Structure (SMILES): CCc1cccc(CC)c1NC(=O)c1ccc(-c2cc(Cl)ccc2Cl)o1
- inhibition [2]: inactive
- inhibition [4]: inactive
- inhibition [5]: inactive
- IC50 [1]: 89 nM
- inhibition [6]: inactive

Structure (SMILES): Cc1cscc1-c1ccc(C(=O)Nc2c(C)cccc2C)o1
- IC50 [1]: 286 nM

Structure (SMILES): Cc1cccc(C)c1NC(=O)c1ccc(-c2cc(C(F)(F)F)ccc2C(F)(F)F)o1
- inhibition [8]: inactive

Structure (SMILES): Cc1ccsc1-c1ccc(C(=O)Nc2c(C)cccc2C)o1
- inhibition [2]: 40%
- IC50 [3]: 2600 nM
- inhibition [5]: 95%
- IC50 [1]: 93 nM
- inhibition [6]: 20%

Structure (SMILES): COc1cccc(C)c1NC(=O)c1ccc(-c2cc(Cl)ccc2Cl)o1
- IC50 [1]: 163 nM

Structure (SMILES): CC(=O)OCc1cc(C)c(NC(=O)c2ccc(-c3cc(Cl)ccc3Cl)o2)c(C)c1
- IC50 [1]: 34 nM

Structure (SMILES): Cc1cccc(C)c1NC(=O)c1ccc(-c2ccc(Cl)cc2Cl)o1
- IC50 [1]: 2000 nM

Structure (SMILES): Cc1cc(CN(C)C)cc(C)c1NC(=O)c1ccc(-c2cc(Cl)ccc2Cl)o1
- IC50 [1]: 348 nM

Structure (SMILES): Cc1ccsc1-c1ccc(C(=O)Nc2c(C)cc(CO)cc2C)o1
- inhibition [2]: inactive
- inhibition [4]: 90%
- inhibition [5]: 80%
- IC50 [1]: 34 nM
- inhibition [6]: inactive

Structure (SMILES): COc1ccc(C)c(NC(=O)c2ccc(-c3cc(Cl)ccc3Cl)o2)c1
- IC50 [1]: 931 nM

Structure (SMILES): O=C(c1ccc(-c2cc(Cl)ccc2Cl)o1)N1CCc2ccccc21
- inhibition [8]: inactive

Structure (SMILES): Cc1cccc(C)c1NC(=O)c1ccc(-c2ccsc2)o1
- IC50 [1]: 448 nM

Structure (SMILES): Cc1cccc(C)c1NC(=O)c1ccc(-c2ccc(Cl)s2)o1
- IC50 [1]: 515 nM

Structure (SMILES): Cc1ccc(C)c(NC(=O)c2ccc(-c3cc(Cl)ccc3Cl)o2)c1
- IC50 [1]: 165 nM

Structure (SMILES): CC(=O)NCc1cc(C)c(NC(=O)c2ccc(-c3cc(Cl)ccc3Cl)o2)c(C)c1
- IC50 [1]: 94 nM

Structure (SMILES): CCc1cccc(C)c1NC(=O)c1ccc(-c2cc(Cl)ccc2Cl)o1
- inhibition [2]: 50%
- inhibition [4]: 50%
- inhibition [5]: inactive
- IC50 [1]: 41 nM
- inhibition [6]: 55%

Structure (SMILES): Cc1cc(CO)cc(C)c1NC(=O)c1ccc(-c2cc(Cl)ccc2Cl)o1
- inhibition [2]: 40%
- IC50 [3]: 3000 nM
- inhibition [4]: 85%
- inhibition [5]: 45%
- IC50 [1]: 21 nM
- inhibition [6]: 60%

Structure (SMILES): Cc1ccc(S(C)(=O)=O)c(C)c1NC(=O)c1ccc(-c2cc(Cl)ccc2Cl)o1
- IC50 [1]: 302 nM

Structure (SMILES): Cc1cc(OCC(N)=O)cc(C)c1NC(=O)c1ccc(-c2cc(Cl)ccc2Cl)o1
- IC50 [1]: 52 nM

Structure (SMILES): Cc1cc(CN)cc(C)c1NC(=O)c1ccc(-c2cc(Cl)ccc2Cl)o1
- inhibition [2]: 90%
- IC50 [3]: 3900 nM
- IC50 [9]: 6400 nM
- inhibition [4]: 90%
- IC50 [1]: 25 nM
- inhibition [6]: 95%
- IC50 [7]: 5500 nM

Structure (SMILES): Cc1ccsc1-c1ccc(C(=O)Nc2c(C)cc(O)cc2C)o1
- inhibition [2]: inactive
- inhibition [4]: 80%
- inhibition [5]: 75%
- IC50 [1]: 46 nM
- inhibition [6]: 10%

Structure (SMILES): Cc1cc(-c2ccccc2)cc(C)c1NC(=O)c1ccc(-c2cc(Cl)ccc2Cl)o1
- IC50 [1]: 115 nM

Structure (SMILES): O=C(Nc1c(F)cccc1F)c1ccc(-c2cc(Cl)ccc2Cl)o1
- IC50 [1]: 6400 nM

Structure (SMILES): Cc1cccc(C)c1N(C)C(=O)c1ccc(-c2ccccc2Cl)o1
- IC50 [1]: 269 nM

Structure (SMILES): Cc1cccc(C)c1NC(=O)c1ccc(-c2ccccc2)o1
- IC50 [1]: 575 nM

Structure (SMILES): COc1ccc(OC)c(-c2ccc(C(=O)N(C)c3c(C)cccc3C)o2)c1
- IC50 [1]: 513 nM

Structure (SMILES): Cc1cc(O)cc(C)c1NC(=O)c1ccc(-c2cc(Cl)ccc2Cl)o1
- IC50 [3]: 2800 nM
- IC50 [9]: 5300 nM
- inhibition [4]: 90%
- IC50 [1]: 58 nM
- IC50 [7]: 3000 nM

Structure (SMILES): Cc1cc(OCCO)cc(C)c1NC(=O)c1ccc(-c2cc(Cl)ccc2Cl)o1
- inhibition [2]: 60%
- IC50 [3]: 2400 nM
- inhibition [4]: 90%
- inhibition [5]: 35%
- IC50 [1]: 44 nM
- inhibition [6]: 70%

Structure (SMILES): Cc1cccc(C)c1NC(=O)c1ccc(-c2cccc(Cl)c2)o1
- IC50 [1]: 497 nM

Structure (SMILES): Cc1cccc(C)c1NC(=O)c1ccc(-c2c(C)cccc2C)o1
- inhibition [8]: inactive

Structure (SMILES): Cc1ccc(C)c(-c2ccc(C(=O)Nc3c(C)cccc3C)o2)c1
- IC50 [1]: 64 nM

Structure (SMILES): Cc1cc(C)c(NC(=O)c2ccc(-c3cc(Cl)ccc3Cl)o2)c(C)c1
- IC50 [1]: 63 nM

Structure (SMILES): Cc1cccc(Cl)c1NC(=O)c1ccc(-c2cc(Cl)ccc2Cl)o1
- IC50 [1]: 169 nM

Structure (SMILES): COc1cccc(OC)c1NC(=O)c1ccc(-c2cc(Cl)ccc2Cl)o1
- IC50 [1]: 417 nM

Structure (SMILES): Cc1cccc(C)c1NC(=O)c1ccc(-c2cccs2)o1
- IC50 [1]: 118 nM

Structure (SMILES): CC(C)c1cccc(C(C)C)c1NC(=O)c1ccc(-c2cc(Cl)ccc2Cl)o1
- IC50 [1]: 105 nM

Structure (SMILES): Cc1cccc(C)c1N(C)C(=O)c1ccc(-c2cc(O)ccc2O)o1
- inhibition [8]: inactive

Structure (SMILES): Cc1cccc(C)c1NC(=O)c1ccc(-c2cc(F)ccc2F)o1
- IC50 [1]: 308 nM

Structure (SMILES): Cc1cc(C)c(N(C)C(=O)c2ccc(-c3cc(Cl)ccc3Cl)o2)c(C)c1
- IC50 [1]: 8100 nM

Structure (SMILES): Cc1ccc2ccccc2c1NC(=O)c1ccc(-c2cc(Cl)ccc2Cl)o1
- IC50 [1]: 253 nM

Structure (SMILES): Cc1cccc(CO)c1NC(=O)c1ccc(-c2cc(Cl)ccc2Cl)o1
- IC50 [1]: 573 nM

Structure (SMILES): Cc1cccc(C)c1N(C)C(=O)c1ccc(-c2ccco2)o1
- IC50 [1]: 130 nM
